The subject of one series is Plasmodium falciparum. As to the kind of experiment: Antimalarial activity against chloroquine-sensitive Plasmodium falciparum 3D7 cultured in human erythrocytes incubated for 72 hrs by [3H]-hypoxanthine incorporation assay. In kind it is functional, organism-based.
Series [1] in a line: Volume of distribution at steady state in CD1 mouse at 10 mg/kg, iv by HPLC coupled to tandem mass spectrometry. Format: ADME, organism-based. As to conditions: in vivo, read-out: Vdss. The method, boiled down:
(§1)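 Adult female CD-1 mice were dosed 10 mg/kg by iv injection or 30 mg/kg by oral gavage, with the compound in 100% saline. Blood samples were collected and drug content was measured by HPLC-tandem MS.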

Series [2] can be described thus: Clearance in CD1 mouse at 10 mg/kg, iv by HPLC coupled to tandem mass spectrometry. In kind it is ADME, organism-based. As to conditions: in vivo. In short, it runs like this:
as §1

The test system of series [3] is Mus musculus. Nature of the series: AUC (0 to infinity) in CD1 mouse assessed as 5-(1-hydroxy-1,3-dihydrobenzo[c][1,2]oxaborol-6-yloxy)pyrazine-2-carboxylic acid level at 5 mg/kg, po by HPLC coupled to tandem mass spectrometry. In kind it is ADME, organism-based. Also noted: dose 5 mg/kg, route oral, time infinity. As to conditions: in vivo. The method, boiled down:
(§2)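 The parent ester was given to adult female CD-1 mice at 5 mg/kg, iv or by oral gavage, in PEG 400/dimethylacetamide/water (45/10/45, pH 5.8). Blood was sampled, and the acid formed from the ester in vivo was quantified by HPLC-tandem MS to derive its PK parameters.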

In series [4] the test system is Plasmodium berghei. As to the kind of experiment: Antiplasmodial activity against Plasmodium berghei infected in Swiss Webster mouse assessed as mouse survival at 3 mg/kg, po dosed once daily for 4 consecutive days beginning 1 hr after initial infection and measured on day 10 post infection by Giemsa staining method. In kind it is functional. In short, it runs like this: (§3)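 Female Swiss Webster mice (about 20 g) infected ip with 6 × 10^6 P. berghei-infected erythrocytes. Oral gavage once daily for 4 days, starting 1 h after infection. Vehicle PEG300/propylene glycol/water (55/25/20 by weight). Giemsa-smear parasitemia counted daily from day 4. Mice euthanised above 50% parasitemia. Survival followed to day 21, 5 mice per dose, chloroquine 30 mg/kg as reference.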

The subject of series [5] is Plasmodium berghei. As to the kind of experiment: Antiplasmodial activity against Plasmodium berghei infected in Swiss Webster mouse assessed as mouse survival at 100 mg/kg, po dosed once daily for 4 consecutive days beginning 1 hr after initial infection and measured on day 15 post infection by Giemsa staining method. In kind it is functional. The method, boiled down: as §3

Series [6] deals with Mus musculus. As to the kind of experiment: Terminal half life in CD1 mouse assessed as 5-(1-hydroxy-1,3-dihydrobenzo[c][1,2]oxaborol-6-yloxy)pyrazine-2-carboxylic acid level at 5 mg/kg, iv by HPLC coupled to tandem mass spectrometry. Format: ADME, organism-based. As to conditions: in vivo. The method, boiled down: as §2
The test system of series [7] is Mus musculus. As to the kind of experiment: AUC (0 to infinity) in CD1 mouse assessed as 5-(1-hydroxy-1,3-dihydrobenzo[c][1,2]oxaborol-6-yloxy)pyrazine-2-carboxylic acid level at 5 mg/kg, iv by HPLC coupled to tandem mass spectrometry. In kind it is ADME, organism-based. Also noted: dose 5 mg/kg, route intravenous, time infinity. The note with it: in vivo. The method, boiled down:
as §2

Series [8] has as its system Plasmodium berghei. As to the kind of experiment: Antiplasmodial activity against Plasmodium berghei infected in Swiss Webster mouse assessed as mouse survival at 100 mg/kg, po dosed once daily for 4 consecutive days beginning 1 hr after initial infection and measured on day 13 post infection by Giemsa staining method. Format: functional. The method, boiled down: as §3

For series [9], the system named is Plasmodium berghei. As to the kind of experiment: Antiplasmodial activity against Plasmodium berghei infected in Swiss Webster mouse assessed as mouse survival at 3 mg/kg, po dosed once daily for 4 consecutive days beginning 1 hr after initial infection and measured on day 12 post infection by Giemsa staining method. In kind it is functional. In short, it runs like this: as §3

The test system of series [10] is Plasmodium berghei. As to the kind of experiment: Antiplasmodial activity against Plasmodium berghei infected in Swiss Webster mouse assessed as mouse survival at 200 mg/kg, po dosed once daily for 4 consecutive days beginning 1 hr after initial infection and measured on day 9 post infection by Giemsa staining method. In kind it is functional. In short, it runs like this: as §3

Series [11] relates to Plasmodium berghei. As to the kind of experiment: Antiplasmodial activity against Plasmodium berghei infected in Swiss Webster mouse assessed as mouse survival at 200 mg/kg, po dosed once daily for 4 consecutive days beginning 1 hr after initial infection and measured on day 8 post infection by Giemsa staining method. In kind it is functional. In short, it runs like this:
as §3

Series [12] has as its system Plasmodium berghei. As to the kind of experiment: Antiplasmodial activity against Plasmodium berghei infected in Swiss Webster mouse assessed as mouse survival at 200 mg/kg, po dosed once daily for 4 consecutive days beginning 1 hr after initial infection and measured on day 10 post infection by Giemsa staining method. In kind it is functional. In short, it runs like this:
as §3

The test system of series [13] is Plasmodium berghei. Nature of the series: Antiplasmodial activity against Plasmodium berghei infected in Swiss Webster mouse assessed as mouse survival at 200 mg/kg, po dosed once daily for 4 consecutive days beginning 1 hr after initial infection and measured on day 7 post infection by Giemsa staining method. Format: functional. In short, it runs like this: as §3

pIC50: −log10 of the molar value.

A word on the pIC50: it is the negative decadic logarithm of the IC50, by convention in mol/L. Low readings indicate a high IC50, high ones a low IC50. As usually defined, the clearance is the volume of plasma or blood freed of the substance per unit of time. In the series with Plasmodium falciparum, `O=C(O)c1cnc(Oc2ccc3c(c2)B(O)OC3)cn1` gave a pIC50 of 6.52. For the same molecule, the Vd in series [1] was 0.848 L/kg. In [2], the clearance is 38.8 mL/min/kg.
Usually AUC stands for concentration integrated over time. With `COC(=O)c1cnc(Oc2ccc3c(c2)B(O)OC3)cn1`, the AUC with Mus musculus [3] is 610 ng·h/mL; in the series with Mus musculus [7], 990 ng·h/mL. In addition, the results for the survival at 3 mg/kg in the series on Plasmodium berghei [4] and with Plasmodium berghei [9] were 40% and 0%, respectively. Also, the survival at 100 mg/kg in the series on Plasmodium berghei [5] worked out at 40%; in the series on Plasmodium berghei [8], 60%. For the same molecule, the “beta t1/2” value in the series with Mus musculus [6] stood at 7.8 min.
On to `NC(=O)c1cnc(Oc2ccc3c(c2)B(O)OC3)cn1`, for which the survival at 200 mg/kg in the series with Plasmodium berghei [10] was found to be 40%; with Plasmodium berghei [11] it was 100%; with Plasmodium berghei [12], 0%; with Plasmodium berghei [13], 100%.

These data come from ChEMBL document CHEMBL3580633, “Benzoxaborole antimalarial agents. Part 4. Discovery of potent 6-(2-(alkoxycarbonyl)pyrazinyl-5-oxy)-1,3-dihydro-1-hydroxy-2,1-benzoxaboroles” (J Med Chem, 2015).
